Calls of active or inactive are those of the source. No cut-off for these calls is given here.
Tests used:
[1] = molecular target: T1, 20S proteasome (Homo sapiens) (UniProt P49721+P20618+P28074+P28062+P28065+P28072+P25786+P25787+P25788+P25789+P28066+P60900+O14818+Q8TAA3+P40306+A5LHX3+P49720+P28070+Q99436); assay: Stimulation of human 20S proteasome assessed as increase in proteasome activity at 25 uM and measured upto 60 mins using FRET peptide as substrate by FRET assay relative to control; assay type: protein-complex assay; conditions: filed as activator
How it was run: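 Purified 20S CP (5 nM) with 20 µM FRET peptide reporter in Tris-HCl (50 mM, pH 7.63), 2% DMSO, 25 µL. Controls were reporter alone and basal enzyme with DMSO, in triplicate. Read at 37 °C, ex 335/em 493 nm, every 2 min for 60 min. Rate taken as slope of linear portion.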

[2] = molecular target: T2, Proteasome Macropain subunit MB1 (Homo sapiens) (UniProt P28074); assay: Stimulation of human 20S proteasome beta 5 subunit in human HEK-293T cells assessed as increase in proteasome activity at 6.25 to 25 uM preincubated for 2 hrs followed by Me4BodipyFL-Ahx3Leu3VS proteasome probe addition and measured after 1 hrs by SDS-PAGE analysis; assay type: cell-based; conditions: filed as activator, dose 6.25-25 µM
T2 sequence (whole entry): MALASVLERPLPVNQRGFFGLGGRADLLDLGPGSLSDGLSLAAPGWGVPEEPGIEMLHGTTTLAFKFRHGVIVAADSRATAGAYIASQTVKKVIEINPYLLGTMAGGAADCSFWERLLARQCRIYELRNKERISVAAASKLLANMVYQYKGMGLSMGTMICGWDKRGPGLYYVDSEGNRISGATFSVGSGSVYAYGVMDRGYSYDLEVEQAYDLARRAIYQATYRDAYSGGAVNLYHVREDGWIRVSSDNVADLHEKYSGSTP
How it was run: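 Treated 2 h in fresh medium, DMSO control 0.5%, then 1 µM Me4BodipyFL-Ahx3Leu3VS probe added. Cells lysed in M-PER with protease inhibitors. 50 µg protein run on 4–15% SDS-PAGE, in-gel fluorescence scanned at 488 nm. Band densities quantified, triplicate.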

[3] = molecular target: T1, 20S proteasome (Homo sapiens); assay: Activation of human 20S proteasome mediated degradation of alpha-synuclein assessed as amount of alpha-synuclein remaining at 25 uM and incubated for 2 hrs by Coomassie staining based SDS-PAGE analysis; assay type: protein-complex assay; conditions: filed as activator
How it was run: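 Human 20S CP (5 nM final) with α-Syn monomer (400 ng) in Tris-HCl (50 mM, pH 7.6), 2% DMSO, 18 µL total, 2 h at 37 °C, triplicate. Mixed on ice before incubation. Stopped in SDS loading buffer at 95 °C 5 min. Run on 4–15% SDS-PAGE, Coomassie stained, band intensity normalized to α-Syn without 20S CP.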

HEK-293T = assay: Cytotoxicity against human HEK-293T cells assessed as reduction in cell viability at 6.25 to 25 uM incubated for 24 hrs by CellTiter Glo viability assay; assay type: toxicity, cell-based; conditions: dose 6.25-25 µM
How it was run: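 HEK-293T seeded at 5000 cells/well, attached overnight, medium refreshed. Compound in DMSO added in triplicate, 1% final DMSO, 24 h. Plate equilibrated to room temperature 30 min before CellTiter-Glo reagent, shaken 10 min, signal stabilized 10 min. Luminescence read.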

Question: With `CCCCCCCC/C=C\CCCCCCCC(=O)NCc1ccc(C(C)(C)C)cc1` as the compound, how does the Activity [1] read?
Answer: The Activity was 106%.

Question: How did the Activity [1] turn out when `CCCCCCCC/C=C\CCCCCCCC(=O)NCc1cccc(C)c1` was run?
Answer: The Activity was 183%.

Question: How did the Activity [1] turn out when `CCCCCCCC/C=C\CCCCCCCC(=O)NCc1ccc(Cl)cc1` was run?
Answer: The Activity was 138%.

Question: `CCCCCCCC/C=C\CCCCCCCC(=O)Nc1ccc(C(C)(C)C)cc1` was tested. Which Activity [1] did it give?
Answer: Its Activity is 68%.

Question: For `CCCCCCCC/C=C\CCCCCCCC(=O)Nc1ccc(Oc2ccccc2)cc1`, which Activity [1] is on record?
Answer: Its Activity is 145%.

Question: How did the Activity [1] turn out when `CCCCCCCC/C=C\CCCCCCCC(=O)NCc1ccccc1` was run?
Answer: Its Activity is 208%.

Question: Which results are given for `CCCCCCCC/C=C\CCCCCCCC(=O)NCc1ccc(O)cc1`?
Answer: Activity [1]: 361%; Activity [2]: Active; Activity [3]: Active; Activity (HEK-293T): Toxic

Question: For `CCCCCCCC/C=C\CCCCCCCC(=O)NCC(C)C`, which Activity [1] is on record?
Answer: Its Activity is 139%.

Question: Which Activity [1] does the source give for `CCCCCCCC/C=C\CCCCCCCC(=O)NC1CCCC1` here?
Answer: The Activity was 218%.

Question: `CCCCCCCC/C=C\CCCCCCCC(=O)NCc1ccc(OC)cc1` was tested. Which Activity [1] did it give?
Answer: Its Activity is 116%.

Question: Which Activity [1] does the source give for `CCCCCCCC/C=C\CCCCCCCC(=O)N[C@H]1CC[C@H](C)CC1` here?
Answer: The Activity was 118%.

Question: Which Activity [1] does the source give for `CCCCCCCC/C=C\CCCCCCCC(=O)NCCCC` here?
Answer: Its Activity is 138%.

Question: `CCCCCCCC/C=C\CCCCCCCC(=O)NCc1ccc(C)cc1` was tested. Which Activity [1] did it give?
Answer: Its Activity is 167%.

Question: For `CCCCCCCC/C=C\CCCCCCCC(=O)NC`, which Activity [1] is on record?
Answer: Its Activity is 132%.

Question: For `CCCCCCCC/C=C\CCCCCCCC(=O)N[C@@H](C)c1ccccc1`, which Activity [1] is on record?
Answer: The Activity was 195%.

Question: For `CCCCCCCC/C=C\CCCCCCCC(=O)NC1CCCCCC1`, which Activity [1] is on record?
Answer: The Activity was 136%.

Question: Which Activity [1] does the source give for `CCCCCCCC/C=C\CCCCCCCC(=O)N[C@H](C)c1ccccc1` here?
Answer: The Activity was 225%.

Question: What does the source list for `CCCCCCCC/C=C\CCCCCCCC(=O)Nc1ccc(C(C)=O)cc1`?
Answer: Activity [1]: 241%; Activity [2]: Active; Activity [3]: Active; Activity (HEK-293T): Non-Toxic

Question: For `CCCCCCCC/C=C\CCCCCCCC(=O)NCCCCC`, which Activity [1] is on record?
Answer: The Activity was 124%.

Question: For `CCCCCCCC/C=C\CCCCCCCC(=O)Nc1ccc(O)cc1`, which Activity [1] is on record?
Answer: Its Activity is 247%.

Question: With `CCCCCCCC/C=C\CCCCCCCC(=O)NCc1ccccc1C` as the compound, how does the Activity [1] read?
Answer: Its Activity is 107%.

Question: For `CCCCCCCC/C=C\CCCCCCCC(=O)Nc1ccc(Cl)cc1`, which Activity [1] is on record?
Answer: The Activity was 144%.

Question: Which Activity [1] does the source give for `CCCCCCCC/C=C\CCCCCCCC(=O)NC1CCC1` here?
Answer: The Activity was 202%.

Question: Which results are given for `CCCCC/C=C\C/C=C\C/C=C\C/C=C\CCCC(=O)Nc1ccc(O)cc1`?
Answer: Activity [1]: 219%; Activity ([2]; DDE = dose-dependent effect): Dde; Activity [3]: Active; Activity (HEK-293T): Toxic

Question: With `CCCCCCCC/C=C\CCCCCCCC(=O)NC1CCCCCCC1` as the compound, how does the Activity [1] read?
Answer: The Activity was 148%.

Question: How did the Activity [1] turn out when `CCCCCCCC/C=C\CCCCCCCC(=O)NCc1ccc(C(F)(F)F)cc1` was run?
Answer: Its Activity is 92%.

Question: How did the Activity [1] turn out when `CCCCCCCC/C=C\CCCCCCCC(=O)NCCC` was run?
Answer: The Activity was 154%.

Question: And the Activity [2]?
Answer: Its Activity is “Active”.

Question: What about the Activity [3] of the same compound?
Answer: Its Activity is “Active”.

Question: And the Activity (HEK-293T)?
Answer: The Activity was “Toxic”.

Question: For `CCCCCCCC/C=C\CCCCCCCC(=O)NC1CCCCC1`, which Activity [1] is on record?
Answer: The Activity was 204%.

Question: With `CCCCCCCC/C=C\CCCCCCCC(=O)Nc1ccccc1` as the compound, how does the Activity [1] read?
Answer: The Activity was 159%.

From ChEMBL document CHEMBL5104206, “Oleic amide derivatives as small molecule stimulators of the human proteasome's core particle” (RSC Med Chem, 2022)
